The text below walks through data of ChEMBL document CHEMBL4715822, “Structure-based lead optimization to improve antiviral potency and ADMET properties of phenyl-1H-pyrrole-carboxamide entry inhibitors targeted to HIV-1 gp120” (Eur J Med Chem, 2018).

Series [1] in a line: Cytotoxicity against dog Cf2Th-CCR5 cells assessed as reduction in cell viability incubated for 48 hrs by XTT assay. Type of series: cell-based, Canis lupus familiaris. The following applies: Cf2Th-CCR5 cells. Background: Formazan colour is commonly taken as a measure of viable cells.
Series [2] can be described thus: Metabolic stability in human liver microsomes assessed as parent compound remaining at 3 uM incubated for 120 mins by LC-MS/MS analysis. It is filed as ADME, Microsome. Conditions: read-out: Stabilty. On the technique in general: Liver microsomes are a subcellular fraction often used to study metabolism.
Series [3] in a line: Apparent permeability across basolateral to apical side in human Caco2 cells incubated for 2 hrs by LC-MS/MS analysis. It is filed as ADME, cell-based, Caco-2. Conditions: Caco-2. The method in brief:
(§1)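 Caco-2 monolayers grown three weeks to differentiate; compound in transport buffer pH 7.4 (glucose, 10 mM HEPES, HBSS) added apical (A-B) or basal (B-A) side, with or without 100 μM verapamil; 2 h incubation, both sides sampled. Lucifer yellow 100 μM on A side checks integrity (≤2% transport). Papp = (dQ/dt)/(C0 × A); efflux ratio = Papp(B→A)/Papp(A→B).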

The subject of series [4] is Human immunodeficiency virus 1. The series is described as follows: Antiviral activity against HIV-1 ADA infected in human MOLT-4 cells assessed as reduction in viral transmission to TZM-bl cells incubated for 48 hrs by luciferase based assay. It is filed as functional, organism-based. The following applies: Human immunodeficiency virus 1, ADA, MOLT-4, 48 h.
Series [5] is described as follows: Solubility in 5% DMSO at pH 7.4 at 500 uM incubated for 90 mins in shaker by spectrophotometry. It is filed as physicochemical. The method, boiled down:
(§2)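 DMSO stock diluted to 500 μM in universal aqueous buffer pH 7.4 with 2 or 5% DMSO final; quadruplicate, 90 min shaking at room temperature in filter plate, vacuum filtered; filtrate in 20% acetonitrile read by UV absorbance at six wavelengths. Filtrate/standard ratio binned as ~500, 100–500 or <100 μM.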

Series [6] is described as follows: Cytotoxicity against human TZM-bl cells assessed as reduction in cell viability incubated for 3 days by XTT assay. Type of series: cell-based. Conditions: TZM-bl cells, time 3 day.
A short description of series [7]: Protein binding in human plasma assessed as unbound fraction at 5 uM by LC-MS/MS analysis. It is filed as ADME, cell-free.
Series [8] in a line: Metabolic stability in human liver microsomes assessed as intrinsic clearance at 3 uM incubated for 120 mins by LC-MS/MS analysis. Type of series: ADME, Microsome. Conditions: read-out: CLH.
Series [9] can be described thus: Cytotoxicity against human PBMC cells assessed as reduction in cell viability incubated for 1 hr followed by complete medium addition and measured after 48 hrs by XTT assay. It is filed as cell-based.
In series [10] the test system is Human immunodeficiency virus 1. The series is described as follows: Antiviral activity against pseudovirus HIV-1 HXB-2 harboring Env I424F mutant infected in human U87.CD4.CXCR4 cells assessed as reduction in viral infection pretreated for 30 mins before viral infection and measured after 3 days by luciferase based assay. It is filed as functional, cell-based, M:B_HXB2R. The method, boiled down:
(§3)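 Pseudoviruses made in HEK293T by co-transfecting an Env-deleted backbone (pSG3Δenv or pNL4-3.Luc.R-.E-) with an HXB-2 Env plasmid carrying single or double substitutions; Env sequences confirmed by sequencing. Virus pretreated 30 min with graded compound, added to U87-CD4-CXCR4 cells (1 × 10⁴/well, plated overnight), incubated 3 days. Cells lysed, luciferase measured, IC50 calculated.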

The subject of series [11] is Human immunodeficiency virus 1. Briefly: Antiviral activity against pseudovirus HIV-1 HXB-2 harboring Env A204D mutant infected in human U87.CD4.CXCR4 cells assessed as reduction in viral infection pretreated for 30 mins before viral infection and measured after 3 days by luciferase based assay. It is filed as functional, cell-based, M:B_HXB2R. The method in brief:
as §3

Series [12] can be described thus: Cytotoxicity against human MT2 cells assessed as reduction in cell viability incubated for 4 days by XTT assay. Conditions: MT2 cells, time 4 day. Type of series: cell-based.
In series [13] the test system is Human immunodeficiency virus 1. The series is described as follows: Antiviral activity against HIV-1 3B infected in human H9 cells assessed as reduction in viral transmission to TZM-bl cells incubated for 48 hrs by luciferase based assay. Type of series: functional, organism-based. The following applies: Human immunodeficiency virus 1, 3B, H9, 48 h.
A short description of series [14]: Solubility in 2 % DMSO at pH 7.4 at 500 uM incubated for 90 mins in shaker by spectrophotometry. It is filed as physicochemical. The method, boiled down:
as §2

The nature of series [15]: Apparent permeability across apical to basolateral side in human Caco2 cells incubated for 2 hrs by LC-MS/MS analysis. Type of series: ADME, cell-based, Caco-2. The following applies: Caco-2. The method in brief: as §1
Series [16] in a line: Induction viral infection in pseudovirus HIV1 ADA infected in dog Cf2Th-CCR5 cells incubated for overnight followed by pretreated for 30 mins and added to cells measured after 48 hrs by luciferase-based assay. The following applies: human immunodeficiency virus 1, cf2th-ccr5, 48.5 h. Type of series: cell-based.
The target in series [17] is Cytochrome P450 2C19 (Homo sapiens, UniProt P33261). The series is described as follows: Inhibition of human liver microsome CYP2C19 using mephenytoin as substrate incubated for 20 mins by LC-MS/MS analysis. It is filed as ADME, microsomes.
Sequence of Cytochrome P450 2C19 (P33261 whole entry): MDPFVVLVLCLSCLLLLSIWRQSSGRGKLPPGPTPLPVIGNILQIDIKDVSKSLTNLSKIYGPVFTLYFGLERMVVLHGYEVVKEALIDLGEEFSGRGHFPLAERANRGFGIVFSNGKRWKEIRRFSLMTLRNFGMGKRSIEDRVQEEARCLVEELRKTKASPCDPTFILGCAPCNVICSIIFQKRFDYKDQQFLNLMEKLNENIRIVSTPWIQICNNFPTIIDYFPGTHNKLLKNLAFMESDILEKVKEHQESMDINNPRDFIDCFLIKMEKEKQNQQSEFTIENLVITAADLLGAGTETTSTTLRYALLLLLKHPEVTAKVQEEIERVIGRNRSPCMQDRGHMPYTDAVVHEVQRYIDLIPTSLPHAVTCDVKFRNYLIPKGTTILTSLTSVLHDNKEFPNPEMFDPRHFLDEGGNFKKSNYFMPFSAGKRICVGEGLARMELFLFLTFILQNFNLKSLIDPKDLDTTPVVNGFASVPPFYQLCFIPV
Series [18] concerns the target Cytochrome P450 3A4 (Homo sapiens, UniProt P08684). The series is described as follows: Inhibition of human liver microsome CYP3A4 using midazolam as substrate incubated for 20 mins by LC-MS/MS analysis. Type of series: ADME, microsomes.
For series [19], the target named is T1, Cytochrome P450 2B6 (Homo sapiens, UniProt P20813).
T1 sequence (P20813 whole entry): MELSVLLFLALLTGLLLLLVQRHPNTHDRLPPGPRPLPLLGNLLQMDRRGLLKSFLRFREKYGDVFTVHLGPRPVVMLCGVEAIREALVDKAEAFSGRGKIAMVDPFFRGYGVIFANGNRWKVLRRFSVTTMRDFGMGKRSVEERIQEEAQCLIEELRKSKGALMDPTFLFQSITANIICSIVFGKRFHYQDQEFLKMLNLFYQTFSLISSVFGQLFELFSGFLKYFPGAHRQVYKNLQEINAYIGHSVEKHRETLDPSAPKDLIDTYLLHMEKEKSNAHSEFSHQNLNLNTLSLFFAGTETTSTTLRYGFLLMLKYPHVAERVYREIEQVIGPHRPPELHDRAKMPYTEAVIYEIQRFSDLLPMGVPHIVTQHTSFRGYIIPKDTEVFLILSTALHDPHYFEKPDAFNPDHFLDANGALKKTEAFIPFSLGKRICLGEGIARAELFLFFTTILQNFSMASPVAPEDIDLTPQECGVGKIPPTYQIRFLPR
The series is described as follows: Inhibition of human liver microsome CYP2B6 using bupropion as substrate incubated for 20 mins by LC-MS/MS analysis. Type of series: ADME, microsomes.

Converted amounts (≈) assume the structure as drawn. A value given as a limit tells only on which side of the number the result lay.

Sequence of Cytochrome P450 3A4 (P08684 whole entry): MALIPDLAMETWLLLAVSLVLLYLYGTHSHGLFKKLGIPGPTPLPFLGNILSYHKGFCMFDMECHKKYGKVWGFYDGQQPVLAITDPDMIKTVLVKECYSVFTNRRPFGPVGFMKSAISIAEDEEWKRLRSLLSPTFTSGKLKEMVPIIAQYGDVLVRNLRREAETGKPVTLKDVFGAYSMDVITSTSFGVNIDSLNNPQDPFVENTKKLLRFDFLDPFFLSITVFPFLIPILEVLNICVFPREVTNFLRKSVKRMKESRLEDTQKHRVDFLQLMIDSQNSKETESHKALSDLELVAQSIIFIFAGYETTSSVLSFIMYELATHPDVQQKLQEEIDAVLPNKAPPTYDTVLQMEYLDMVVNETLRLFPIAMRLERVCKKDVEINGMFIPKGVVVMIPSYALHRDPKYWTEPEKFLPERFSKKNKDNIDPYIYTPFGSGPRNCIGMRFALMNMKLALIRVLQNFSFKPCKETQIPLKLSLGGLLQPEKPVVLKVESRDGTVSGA

As a reminder, the CC50 is the concentration that lowers cell viability or growth by half. A word on the Papp B→A: it is the apparent permeability from the basolateral to the apical side of a cell layer. What is called IC50 is the midpoint of a concentration-inhibition curve. A word on the kinetic solubility: it is solubility judged after dilution from a stock solution rather than from solid. The term fraction unbound denotes free concentration divided by total concentration. For orientation: Papp A→B means how fast a substance crosses the layer from the apical side. Take `NC[C@H](NC(=O)c1ccc(-c2cc(F)c(Cl)c(F)c2)[nH]1)c1nc(CO)cs1`: in series [1], the half-maximal cytotoxic concentration (CC50) at 48 h was greater than 51 µM. Also, the remaining at 2 h, 3 µM in series [2] came to 90.4%. In series [3], the Papp B→A at 2 h worked out at 17 ×10⁻⁶ cm/s. For the same compound, the IC50 in series [4] worked out at 0.44 µM; in series [10] it was 1.3 µM; in series [11], 0.87 µM; in [13], 0.079 µM. Besides, the figures for the kinetic solubility at […], 500 µM in [5] and in [14] were 500 µM (≈ 206 µg/mL) and 100 µM (≈ 41.3 µg/mL), respectively. Also, the CC50 at 72 h in series [6] came out at 42.1 µM. The free fraction (fraction unbound) at 5 µM in [7] stood at 0.00281. For the same compound, the microsomal CLint at 3 µM in [8] turned out to be 1.6 µL/min/mg. For the same compound, in series [9], the CC50 at 49 h stood at 61 µM. Further, the 50% cytotoxic concentration (CC50) at 96 h in series [12] amounted to 32.6 µM. Also, the Papp A→B at 2 h in series [15] was 0.471 ×10⁻⁶ cm/s. Moreover, in [16], the Activity result is on record as “Non-Toxic”.
`NC[C@H](NC(=O)c1ccc(-c2ccc(C(F)(F)F)c(F)c2)[nH]1)c1nc(CO)cs1`: the half-inhibitory concentration (IC50) in series [17] was greater than 25 µM; in series [18], greater than 25 µM; in [10] it was 0.88 µM; in series [19], greater than 25 µM. Also, the CC50 at 48 h in [1] came to 34 µM. In series [2], the remaining at 2 h, 3 µM turned out to be 88.5%. The basolateral-to-apical permeability (Papp B→A) at 2 h in series [3] stood at 17.7 ×10⁻⁶ cm/s. The solubility (kinetic) at […], 500 µM in series [5] and in series [14] was 100 µM (≈ 42.8 µg/mL) in each case. For the same compound, in [6], the CC50 at 72 h was 21.9 µM. Further, the fraction unbound at 5 µM in series [7] stood at 0.00949. Also, in series [8], the microsomal CLint at 3 µM is 1.8 µL/min/mg. Besides, in series [9], the half-maximal cytotoxic concentration (CC50) at 49 h amounted to 38.7 µM. For the same compound, in series [12], the half-maximal cytotoxic concentration (CC50) at 96 h came out at 22.1 µM. Moreover, in series [15], the Papp A→B at 2 h came to 0.602 ×10⁻⁶ cm/s. Moreover, the Activity result in series [16] is on record as “Non-Toxic”.
